PMC6718200 (Bioorganic & medicinal chemistry, 2018)

Legend:
HT29 [1] = assay: Western blotting analysis; format: cell-based, human; conditions: HT29, 0, 25, 50, 75 μM, 48 h
Method in brief: (§1)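 Cells were treated with test compound at 0, 25, 50 and 75 μM for 48 h and lysed in RIPA with protease and phosphatase inhibitors; protein was quantified by BCA. 50 µg lysate was run on 8–15% SDS-PAGE and transferred to PVDF. Blocking was 5% BSA/TBST for 2 h at RT; primary antibodies overnight at 4 °C; HRP secondary 1:10000 for 1 h. Detection by ECL, with tubulin as loading control and densitometry. Three independent experiments; mean ± SD.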

HT29 [2] = assay: Hoechst 33342 staining; format: cell-based, human; conditions: HT29, 0, 25, 50, 75 μM, 48 h
Method in brief: (§2)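 Chromatin-condensation assay. HT29 (McCoy's 5a) and SW620 (high-glucose DMEM), each with 10% FBS, were seeded into 24-well plates. They were treated with the test compound at 0, 25, 50 or 75 μM for 48 h, then fixed in 4% paraformaldehyde for 20 min and washed with PBS. Cells were stained with Hoechst 33342 for 15 min at 37 °C. Condensed-chromatin apoptotic cells were scored by fluorescence microscopy.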

SW620 [3] = assay: Hoechst 33342 staining; format: cell-based, human; conditions: SW620, 0, 25, 50, 75 μM, 48 h
Method in brief: as §2

HT29 [4] = assay: BrdU assay; format: cell-based, human; conditions: HT29, 0, 25, 50, 75 μM, 48 h
Method in brief: (§3)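 Cells at 80% confluence were seeded at 20,000 per well and exposed to test compound at 0, 25, 50 and 75 μM for 48 h. They were pulsed with 10 μM BrdU for 2 h, fixed in paraformaldehyde, treated with 2 M HCl for 30 min, and blocked with 10% goat serum for 30 min at 37 °C. Staining used rat anti-BrdU (1:2000, overnight, 4 °C), then […] (1:2000, 120 min, RT), then DAPI at 300 nM. The % BrdU-positive cells was scored by fluorescence microscopy. Three independent experiments; mean ± SD.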

97-kinase panel = 97-kinase panel screen; format: binding; conditions: read-out: Kd, all tested kinases
HT29 [5] = assay: Colony formation assay; format: cell-based, human; conditions: HT29, exposure for two weeks
SW620 [6] = assay: Colony formation assay; format: cell-based, human; conditions: SW620, exposure for two weeks
SW620 [7] = assay: Western blotting analysis; format: cell-based, human; conditions: SW620, 0, 25, 50, 75 μM, 48 h
Method in brief: as §1

SW620 [8] = assay: Cell cycle analysis by flow cytometry; format: cell-based, human; conditions: SW620, 0, 25, 50, 75 μM, 48 h
Method in brief: (§4)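 Cells were cultured in 10% FBS at 37 °C and 5% CO2 (HT29 in McCoy's 5a, SW620 in high-glucose DMEM). At 80% confluence they were seeded into 6-well plates and exposed to the test compound at 0, 25, 50 or 75 μM for 48 h. Cells were washed in cold PBS and fixed in 70% ethanol at 4 °C for 24 h. They were stained with PI plus RNase A for 30 min at 37 °C in the dark, then analysed by flow cytometry. Three independent experiments.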

SW620 [9] = assay: BrdU assay; format: cell-based, human; conditions: SW620, 0, 25, 50, 75 μM, 48 h
Method in brief: as §3

FHC cell lines = assay: MTT assay, growth inhibition in immortalized colorectal cells; format: cell-based; conditions: Homo sapiens, read-out: GI50 FHC
Method in brief: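 MTT format: 3 × 10³ cells per well, 24 h pre-incubation, then test compound at 0–200 μM (final, from DMSO stocks) for 12, 24, 48 or 72 h. MTT at 0.5 mg/mL final for 4 h; formazan dissolved in DMSO; A570. GI50 was fitted from growth-inhibition curves, three independent experiments in sextuplicate.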

SW620 [10] = assay: Apoptosis assessment, PI/annexin V-FITC flow cytometry; format: cell-based, human; conditions: SW620, 0, 25, 50, 75 μM, 48 h
Method in brief: (§5)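 Cells were grown in 10% FBS medium at 37 °C and 5% CO2: HT29 in McCoy's 5a, SW620 in high-glucose DMEM. They were treated with the test compound at 0, 25, 50 or 75 μM for 48 h. Attached and floating cells were pooled, washed twice in cold PBS and stained with annexin V-FITC/PI for 15 min at room temperature. The apoptotic fraction was read by flow cytometry. Three independent experiments, mean ± SD, two-tailed t-test.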

HT29 [11] = assay: Cell cycle analysis by flow cytometry; format: cell-based, human; conditions: HT29, 0, 25, 50, 75 μM, 48 h
Method in brief: as §4

HT29 [12] = assay: Apoptosis assessment, PI/annexin V-FITC flow cytometry; format: cell-based, human; conditions: HT29, 0, 25, 50, 75 μM, 48 h
Method in brief: as §5

## CC(C)CN(C(=O)c1cccnc1)c1c2ccccc2c(=O)n2c1[nH]c1ccccc12 [Compound 7g]
HT29 [1]
  BCL-2 protein level: decreased
  CDK1 level: decreased
  MCL-1 protein level: decreased
  PARP activation: significantly increased
  PTEN level: increase in a concentration-dependent manner
  cyclin B1 level: decreased
  p21 level: increased
  p53 level: increased
  p-4E-BP1 level: decreased
  p-AKT level: decreased
  p-mTOR level: decreased
  total expression levels of AKT, mTOR and 4E-BP1: hadn’t effect
HT29 [2]
  number of apoptosis bodies: increased in a concentration-dependent manner
SW620 [3]
  number of apoptosis bodies: increased in a concentration-dependent manner
HT29 [4]
  proliferation (BrdU immunofluorescence): inhibited the proliferation
97-kinase panel
  Kd: > 5 µM
HT29 [5]
  colony size and numbers: dramatically reduced
SW620 [6]
  colony size and numbers: dramatically reduced
SW620 [7]
  BCL-2 protein level: decreased
  CDK1 level: decreased
  MCL-1 protein level: decreased
  PARP activation: significantly increased
  PTEN level: increase in a concentration-dependent manner
  cyclin B1 level: decreased
  p21 level: increased
  p53 level: increased
  p-4E-BP1 level: decreased
  p-AKT level: decreased
  p-mTOR level: decreased
  total expression levels of AKT, mTOR and 4E-BP1: hadn’t effect
SW620 [8]
  average G2/M proportion: increased in a concentration-dependent manner
SW620 [9]
  proliferation (BrdU immunofluorescence): inhibited the proliferation
FHC cell lines
  GI50: > 200 µM
SW620 [10]
  percentage of cells undergoing apoptosis: increased in a concentration-dependent manner
HT29 [11]
  average G2/M proportion: increased in a concentration-dependent manner
HT29 [12]
  percentage of cells undergoing apoptosis: increased in a concentration-dependent manner
